Laboratory results taken from ChEMBL document CHEMBL5705905, “Pharmacological targeting of kinases MST1 and MST2 augments tissue repair and regeneration” (Sci Transl Med, 2016).
Calls of active or inactive are those of the source. The rule behind the calls is not given here.

How the values were obtained:
[1] = target: Serine/threonine-protein kinase WNK4 (Homo sapiens) (UniProt Q96J92); assay: Inhibition of WNK4 (unknown origin) assessed as remaining activity at 1 uM by Kinome scan method relative to control
[2] = target: Tyrosine-protein kinase Fyn (Homo sapiens) (UniProt P06241); assay: Inhibition of FYN (unknown origin) assessed as remaining activity at 1 uM by Kinome scan method relative to control
HepG2 = assay: Inhibition of Flag-tagged MST1 Y101F mutant (unknown origin) in human HepG2 cells assessed as MOB1 phosphorylation level at 3 uM by immunoblot analysis; format: cell-based
[3] = target: Mitogen-activated protein kinase kinase kinase 2 (Homo sapiens, UniProt Q9Y2U5); assay: Inhibition of MAP3K2 (unknown origin) in presence of ATP by enzymatic assay
Mus musculus [4] = assay: In vivo inhibition of MST1/2 in wild-type Mst1fl/fl Mst2fl/fl mouse assessed as decrease in YAP phosphorylation level at 1 mg/kg, ip administrated daily for 7 days by immunoblot analysis; format: functional, organism-based; details: Liver, time 7.0 day
[5] = target: Casein kinase I isoform alpha (Homo sapiens) (UniProt P48729); assay: Inhibition of CSNK1A1 (unknown origin) assessed as remaining activity at 1 uM by Kinome scan method relative to control
Summary of the method: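 Active-site-dependent competition-binding profiling (KINOMEscan) at 1 μM against a 468-kinase panel; compound supplied from a 10 mM DMSO stock. Read-out is ctrl% = (test signal − positive control signal)/(negative control signal − positive control signal) × 100. DMSO is the negative control (100%) and a control compound the positive control (0%). Lower ctrl% means tighter binding.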

[6] = target: Tyrosine-protein kinase ITK/TSK (Homo sapiens) (UniProt Q08881); assay: Inhibition of ITK (unknown origin) assessed as remaining activity at 1 uM by Kinome scan method relative to control
[7] = target: T1, Serine/threonine-protein kinase 3 (Homo sapiens, UniProt Q13188); assay: Binding affinity to MST2 (unknown origin) assessed as dissociation constant
T1 sequence (Q13188 whole entry): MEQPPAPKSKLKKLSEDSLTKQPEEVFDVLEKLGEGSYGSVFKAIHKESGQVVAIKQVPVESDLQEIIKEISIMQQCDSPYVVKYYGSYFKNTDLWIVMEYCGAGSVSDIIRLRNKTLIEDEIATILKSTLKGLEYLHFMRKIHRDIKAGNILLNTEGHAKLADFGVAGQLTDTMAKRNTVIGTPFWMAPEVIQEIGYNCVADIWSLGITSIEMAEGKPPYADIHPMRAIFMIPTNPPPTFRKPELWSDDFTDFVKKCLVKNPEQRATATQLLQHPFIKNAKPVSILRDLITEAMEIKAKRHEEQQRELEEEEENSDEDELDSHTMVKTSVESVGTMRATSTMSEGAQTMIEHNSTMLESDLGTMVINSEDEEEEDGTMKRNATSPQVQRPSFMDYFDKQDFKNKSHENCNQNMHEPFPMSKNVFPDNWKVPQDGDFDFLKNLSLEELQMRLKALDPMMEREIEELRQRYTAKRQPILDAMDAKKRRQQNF

[8] = target: Ephrin type-B receptor 2 (Homo sapiens) (UniProt P29323); assay: Inhibition of EPHB2 (unknown origin) assessed as remaining activity at 1 uM by Kinome scan method relative to control
[9] = target: cAMP-dependent protein kinase catalytic subunit beta (Homo sapiens) (UniProt P22694); assay: Inhibition of PKAC-beta (unknown origin) assessed as remaining activity at 1 uM by Kinome scan method relative to control
[10] = target: Angiopoietin-1 receptor (Homo sapiens) (UniProt Q02763); assay: Inhibition of TIE2 (unknown origin) assessed as remaining activity at 1 uM by Kinome scan method relative to control
[11] = target: Vascular endothelial growth factor receptor 1 (Homo sapiens) (UniProt P17948); assay: Inhibition of FLT1 (unknown origin) assessed as remaining activity at 1 uM by Kinome scan method relative to control
[12] = Acute toxicity in wild-type mouse assessed as CK19-positive cells at 1 mg/kg,ip administrated daily for 2 months and after 2 weeks drug withdrawal by H and E staining based immunohistochemical analysis; format: organism-based; details: in vivo, 1460 h
Summary of the method: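 Wild-type mice dosed 1 mg/kg i.p. daily for 2 months (vehicle 0.1% citric acid aqueous solution with 20% Kolliphor HS 15), or dosed and then withdrawn 2 weeks. Liver sections given H&E and IHC for CK19 and BrdU; positive cells counted, n = 3; means ± SD, Student's t test.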

[13] = Inhibition of recombinant His-tagged full-length MST1 D109A mutant (unknown origin) expressing in Escherichia coli assessed as MOB1 phosphorylation level incubated for 15 min by immunoblot analysis; parameters: species or system Homo sapiens
[14] = target: Tyrosine-protein kinase Lck (Homo sapiens) (UniProt P06239); assay: Inhibition of LCK (unknown origin) assessed as remaining activity at 1 uM by Kinome scan method relative to control
[15] = target: Serine/threonine-protein kinase 24 (Homo sapiens, UniProt Q9Y6E0); assay: Inhibition of MST3 (unknown origin) in presence of ATP by enzymatic assay
[16] = target: Receptor-interacting serine/threonine-protein kinase 4 (Homo sapiens, UniProt P57078); assay: Binding affinity to RIPK4 (unknown origin) assessed as dissociation constant
[17] = target: High affinity nerve growth factor receptor (Homo sapiens) (UniProt P04629); assay: Inhibition of TRKA (unknown origin) assessed as remaining activity at 1 uM by Kinome scan method relative to control
[18] = target: Phosphatidylinositol 4,5-bisphosphate 3-kinase catalytic subunit beta isoform (Homo sapiens) (UniProt P42338); assay: Inhibition of PIK3CB (unknown origin) assessed as remaining activity at 1 uM by Kinome scan method relative to control
Mus musculus [19] = assay: Protection against APAP induced liver injury in mouse assessed as decrease in ALT level at 1 mg/kg, ip administered at 2.5 hrs; format: functional, organism-based; details: Serum
[20] = target: Mitogen-activated protein kinase kinase kinase 11 (Homo sapiens) (UniProt Q16584); assay: Inhibition of MLK3 (unknown origin) assessed as remaining activity at 1 uM by Kinome scan method relative to control
RAW264.7 = assay: Inhibition of MST1/2 (unknown origin) in mouse RAW264.7 cells assessed as H2O2 stimulated MST1/2 autophosphorylation level at 1 to 3 uM by immunoblot analysis; format: cell-based; details: dose 1-3 µM
[21] = Half life in male Sprague-Dawley rat at 10 mg/kg, po measured for 24 hrs by LC-MS/MS analysis; format: ADME, organism-based; details: in vivo
Summary of the method: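 Sprague-Dawley rats, single intravenous or oral dose. Parameters (half-life, AUC, bioavailability) reported in a supplementary table.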

[22] = target: Activin receptor type-1B (Homo sapiens) (UniProt P36896); assay: Inhibition of ACVR1B (unknown origin) assessed as remaining activity at 1 uM by Kinome scan method relative to control
Summary of the method: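 Active-site-dependent competition-binding (KINOMEscan) panel of 468 kinases, test compound at 1 μM (from a 10 mM DMSO stock). Read-out is ctrl% = (test signal − positive control signal)/(negative control signal − positive control signal) × 100. DMSO is the negative control (100%) and a control compound is the positive control (0%). Lower ctrl% means tighter binding.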

Sequence of Tyrosine-protein kinase Lck (Homo sapiens) (P06239 2-509 limits assumed): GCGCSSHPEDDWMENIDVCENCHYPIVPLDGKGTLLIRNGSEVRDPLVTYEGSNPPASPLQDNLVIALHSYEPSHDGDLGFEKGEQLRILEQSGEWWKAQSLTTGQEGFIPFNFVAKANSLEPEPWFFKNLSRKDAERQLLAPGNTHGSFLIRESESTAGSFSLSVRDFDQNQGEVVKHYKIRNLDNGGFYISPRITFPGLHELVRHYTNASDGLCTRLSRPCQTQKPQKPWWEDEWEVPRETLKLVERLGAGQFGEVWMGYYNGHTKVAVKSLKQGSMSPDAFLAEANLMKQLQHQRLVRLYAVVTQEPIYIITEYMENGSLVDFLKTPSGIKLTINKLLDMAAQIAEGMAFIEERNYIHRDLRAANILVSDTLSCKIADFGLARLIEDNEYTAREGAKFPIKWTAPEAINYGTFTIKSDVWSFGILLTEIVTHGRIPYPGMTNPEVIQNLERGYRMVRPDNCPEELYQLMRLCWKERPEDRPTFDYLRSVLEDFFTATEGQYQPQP
Sequence of Serine/threonine-protein kinase 24 (Q9Y6E0 whole entry): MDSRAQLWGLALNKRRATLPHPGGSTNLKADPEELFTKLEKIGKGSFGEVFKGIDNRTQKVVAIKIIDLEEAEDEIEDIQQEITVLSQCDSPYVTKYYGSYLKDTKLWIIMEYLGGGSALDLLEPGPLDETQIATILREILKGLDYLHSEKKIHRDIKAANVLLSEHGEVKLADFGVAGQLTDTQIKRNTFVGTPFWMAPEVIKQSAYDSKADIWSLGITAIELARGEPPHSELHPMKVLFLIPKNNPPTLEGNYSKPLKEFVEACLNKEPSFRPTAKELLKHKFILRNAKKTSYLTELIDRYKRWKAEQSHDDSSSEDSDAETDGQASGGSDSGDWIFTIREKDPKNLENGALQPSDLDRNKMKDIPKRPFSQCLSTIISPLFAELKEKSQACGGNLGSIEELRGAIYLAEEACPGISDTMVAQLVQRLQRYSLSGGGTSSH
Sequence of Vascular endothelial growth factor receptor 1 (Homo sapiens) (P17948 whole entry): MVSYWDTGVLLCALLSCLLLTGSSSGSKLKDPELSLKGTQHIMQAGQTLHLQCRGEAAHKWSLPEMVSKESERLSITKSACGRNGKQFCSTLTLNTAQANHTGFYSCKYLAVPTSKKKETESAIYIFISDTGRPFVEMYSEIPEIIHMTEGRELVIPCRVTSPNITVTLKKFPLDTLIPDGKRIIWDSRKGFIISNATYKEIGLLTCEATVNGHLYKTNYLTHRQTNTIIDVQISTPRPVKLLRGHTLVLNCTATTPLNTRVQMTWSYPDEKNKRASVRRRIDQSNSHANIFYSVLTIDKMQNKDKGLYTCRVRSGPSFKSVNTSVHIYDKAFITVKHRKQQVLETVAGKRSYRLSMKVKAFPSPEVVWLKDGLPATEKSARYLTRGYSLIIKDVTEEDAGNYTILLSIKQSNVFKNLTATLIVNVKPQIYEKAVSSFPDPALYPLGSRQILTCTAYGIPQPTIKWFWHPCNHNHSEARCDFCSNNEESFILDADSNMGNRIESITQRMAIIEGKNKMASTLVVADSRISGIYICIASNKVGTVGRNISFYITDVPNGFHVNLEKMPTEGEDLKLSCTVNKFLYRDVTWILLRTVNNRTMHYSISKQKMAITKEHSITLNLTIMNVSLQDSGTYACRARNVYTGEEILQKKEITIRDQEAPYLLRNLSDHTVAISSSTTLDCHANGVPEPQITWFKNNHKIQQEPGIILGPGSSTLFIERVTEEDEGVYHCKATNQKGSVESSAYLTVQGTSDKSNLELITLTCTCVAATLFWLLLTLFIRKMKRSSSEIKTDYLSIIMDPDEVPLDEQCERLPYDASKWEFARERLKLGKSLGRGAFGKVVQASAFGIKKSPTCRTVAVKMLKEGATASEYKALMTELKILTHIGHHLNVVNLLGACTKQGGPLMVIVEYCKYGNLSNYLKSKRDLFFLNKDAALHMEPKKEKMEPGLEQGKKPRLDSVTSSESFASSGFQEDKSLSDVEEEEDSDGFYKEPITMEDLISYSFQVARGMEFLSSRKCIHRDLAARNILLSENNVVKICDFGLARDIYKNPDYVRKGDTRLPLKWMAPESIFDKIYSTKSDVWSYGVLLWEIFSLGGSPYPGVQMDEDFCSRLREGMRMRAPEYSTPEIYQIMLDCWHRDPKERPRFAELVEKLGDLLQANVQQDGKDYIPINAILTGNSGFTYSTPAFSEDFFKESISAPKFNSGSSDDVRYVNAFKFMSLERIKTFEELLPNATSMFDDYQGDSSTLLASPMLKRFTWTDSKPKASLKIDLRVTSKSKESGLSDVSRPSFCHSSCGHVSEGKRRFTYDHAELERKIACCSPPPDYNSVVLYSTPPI
Sequence of Casein kinase I isoform alpha (Homo sapiens) (P48729 2-337 limits assumed): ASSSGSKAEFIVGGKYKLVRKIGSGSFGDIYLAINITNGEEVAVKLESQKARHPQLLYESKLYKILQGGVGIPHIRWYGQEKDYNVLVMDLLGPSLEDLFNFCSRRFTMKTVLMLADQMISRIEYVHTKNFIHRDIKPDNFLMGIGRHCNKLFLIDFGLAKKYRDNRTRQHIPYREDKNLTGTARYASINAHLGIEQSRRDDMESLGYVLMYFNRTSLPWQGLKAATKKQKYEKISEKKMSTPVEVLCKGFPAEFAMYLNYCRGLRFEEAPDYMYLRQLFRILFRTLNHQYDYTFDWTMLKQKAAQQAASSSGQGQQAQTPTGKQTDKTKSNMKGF
Sequence of Tyrosine-protein kinase Fyn (Homo sapiens) (P06241 2-537 limits assumed): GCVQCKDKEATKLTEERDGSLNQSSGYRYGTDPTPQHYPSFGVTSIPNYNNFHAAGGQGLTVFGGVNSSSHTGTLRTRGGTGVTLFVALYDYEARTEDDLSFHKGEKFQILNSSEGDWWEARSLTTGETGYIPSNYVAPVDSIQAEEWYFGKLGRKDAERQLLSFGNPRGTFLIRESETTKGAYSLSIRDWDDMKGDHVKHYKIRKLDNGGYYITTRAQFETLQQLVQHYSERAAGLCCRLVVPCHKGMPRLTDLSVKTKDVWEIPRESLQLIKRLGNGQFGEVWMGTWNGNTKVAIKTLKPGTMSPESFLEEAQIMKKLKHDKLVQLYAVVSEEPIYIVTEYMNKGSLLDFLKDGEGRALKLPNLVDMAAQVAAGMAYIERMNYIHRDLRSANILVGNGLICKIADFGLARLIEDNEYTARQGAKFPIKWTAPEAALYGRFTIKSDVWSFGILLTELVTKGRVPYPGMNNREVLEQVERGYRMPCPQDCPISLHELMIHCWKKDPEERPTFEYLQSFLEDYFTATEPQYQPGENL
Sequence of Tyrosine-protein kinase ITK/TSK (Homo sapiens) (Q08881 whole entry): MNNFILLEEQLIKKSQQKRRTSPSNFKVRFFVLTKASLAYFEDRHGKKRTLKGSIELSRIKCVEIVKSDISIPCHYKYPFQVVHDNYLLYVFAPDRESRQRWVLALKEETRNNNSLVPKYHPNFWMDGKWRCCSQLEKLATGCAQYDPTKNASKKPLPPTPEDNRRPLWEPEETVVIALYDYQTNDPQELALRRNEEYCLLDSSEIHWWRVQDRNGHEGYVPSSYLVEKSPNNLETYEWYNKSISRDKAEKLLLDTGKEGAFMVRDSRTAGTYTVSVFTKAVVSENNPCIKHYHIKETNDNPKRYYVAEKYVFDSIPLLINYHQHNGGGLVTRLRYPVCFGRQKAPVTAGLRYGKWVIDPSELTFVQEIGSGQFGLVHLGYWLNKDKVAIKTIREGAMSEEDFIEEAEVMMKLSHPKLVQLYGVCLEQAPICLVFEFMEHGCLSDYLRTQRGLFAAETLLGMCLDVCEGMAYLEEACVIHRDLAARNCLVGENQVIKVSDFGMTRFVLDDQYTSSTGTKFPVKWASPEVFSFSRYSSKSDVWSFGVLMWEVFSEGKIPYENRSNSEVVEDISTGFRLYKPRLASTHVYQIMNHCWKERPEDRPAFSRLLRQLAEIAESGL
Sequence of Mitogen-activated protein kinase kinase kinase 11 (Homo sapiens) (Q16584 whole entry, looked up): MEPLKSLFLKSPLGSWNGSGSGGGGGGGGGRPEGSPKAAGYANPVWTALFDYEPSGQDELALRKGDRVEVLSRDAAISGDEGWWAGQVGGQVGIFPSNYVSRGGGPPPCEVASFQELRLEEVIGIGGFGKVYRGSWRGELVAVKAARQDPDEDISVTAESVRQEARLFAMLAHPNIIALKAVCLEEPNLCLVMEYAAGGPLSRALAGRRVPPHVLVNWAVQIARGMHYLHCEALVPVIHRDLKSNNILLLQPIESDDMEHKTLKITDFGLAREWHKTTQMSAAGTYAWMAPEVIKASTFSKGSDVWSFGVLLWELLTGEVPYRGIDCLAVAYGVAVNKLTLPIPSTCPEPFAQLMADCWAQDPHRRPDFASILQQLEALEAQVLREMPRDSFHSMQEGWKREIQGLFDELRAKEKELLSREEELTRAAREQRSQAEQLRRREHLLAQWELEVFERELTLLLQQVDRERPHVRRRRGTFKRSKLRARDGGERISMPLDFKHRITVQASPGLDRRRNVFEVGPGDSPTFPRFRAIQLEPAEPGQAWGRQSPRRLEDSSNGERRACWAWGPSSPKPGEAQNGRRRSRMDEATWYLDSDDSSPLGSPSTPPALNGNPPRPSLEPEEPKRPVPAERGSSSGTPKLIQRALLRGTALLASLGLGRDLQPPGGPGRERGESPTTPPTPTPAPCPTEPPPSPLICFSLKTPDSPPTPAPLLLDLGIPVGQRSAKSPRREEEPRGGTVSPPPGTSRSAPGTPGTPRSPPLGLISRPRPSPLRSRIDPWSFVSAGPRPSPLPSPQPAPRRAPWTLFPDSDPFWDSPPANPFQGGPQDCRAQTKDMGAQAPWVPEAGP

CN1C(=O)c2sccc2N(C)c2nc(Nc3ccc(S(N)(=O)=O)cc3)ncc21
Activity [1]: 95%
Activity [2]: 100%
inhibition (HepG2): Active
IC50 [3]: 79.6 nM
inhibition (Mus musculus [4]): Active
Activity [5]: 88%
Activity [6]: 97%
Kd [7]: 11 nM
Activity [8]: 100%
Activity [9]: 80%
Activity [10]: 74%
Activity [11]: 84%
Activity [12]: Non-Toxic
IC50 [13]: 753 nM
Activity [14]: 100%
IC50 [15]: 44.8 nM
Kd [16]: 140 nM
Activity [17]: 56%
Activity [18]: 72%
Activity (Mus musculus [19]): Active
Activity [20]: 100%
inhibition (RAW264.7): Active
half-life [21]: 5.18 h
Activity [22]: 76%
